We go through three compounds from paper PMC9811456 (Molecular Pharmaceutics, 2022).

“And” between values parts separate entries of the source, which are not always exact repeats. Equal entries are not always repeated. “Also recorded” adds a separate entry of the source.

Data set [1] has as its system HCMV (AD169). Description: Antiviral CPE assay, HCMV AD169. In kind it is cell-based, human cytomegalovirus. As to conditions: CC50/EC50.
Data set [2] concerns MCMV (Smith). Description: Antiviral qPCR assay, MCMV in MEF cells. As to conditions: CC50/EC50. In kind it is cell-based, murine cytomegalovirus. For orientation: Quantitative PCR measures a nucleic acid by following its amplification.
Data set [3] relates to human foreskin fibroblast (HFF) cells. The experiment in a line: Intracellular conversion to CDV-PP, HFF model. In kind it is cell-based. As to conditions: 30 nM, 72 h. The method, boiled down:
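Primary HFF cells (passage ≤10) were seeded at 6 × 10^6 per T-75 flask for 24 h. They were exposed in triplicate to 30 nM compound or vehicle in DMEM/2% FBS at 37 °C, 5% CO2 for 72 h, after preincubating the dosing solutions 24 h at 37 °C. Half the flasks were counted. The rest were rinsed in chilled saline and lysed in methanol:water 70:30. Prodrug, CDV and CDV-PP were measured by LC–MS/MS (5–2000 nM qualified range). Results are mean ± SD.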

For data set [4], the system named is ADV5 (Adenoid 75). The experiment in a line: Antiviral CPE assay, ADV5. In kind it is cell-based, adenovirus (AdV-5). The settings on record: CC50/EC50.
Data set [5] concerns HCMV (GDG^RK17). The experiment in a line: Antiviral assay, HCMV GDGRK17. In kind it is cell-based, human cytomegalovirus. As to conditions: CC50/EC50; single replicate.
In data set [6] the test system is EBV (Akata). Description: Antiviral qPCR assay, EBV. In kind it is cell-based, Epstein–Barr virus. As to conditions: for SI EBV (Akata): CC50/EC50; for EC50: human gammaherpesvirus 4, Akata, 72 h, read-out: EC50 EBV (Akata).
Data set [7] deals with HHV-6B (Z29). Description: Antiviral qPCR assay, HHV-6B. In kind it is cell-based, human herpes virus-6B. As to conditions: for SI HHV-6B (Z29): CC50/EC50; for EC50: Homo sapiens, MOLT-3, 168 h, read-out: EC50 HHV-6B (Z29).
The test system of data set [8] is HHV-8 (BCBL-1). Description: Antiviral qPCR assay, HHV-8. In kind it is cell-based, human herpes virus 8. As to conditions: for SI HHV-8 (BCBL-1): CC50/EC50; for EC50: Homo sapiens, BCBL1, 168 h, read-out: EC50 HHV-8 (BCBL-1).
In data set [9] the test system is JC virus (MAD-4). The experiment in a line: Antiviral qPCR assay, JC virus. In kind it is cell-based. As to conditions: for SI JC virus (MAD-4): CC50/EC50; for EC50: JC polyomavirus, COS-7, 168 h, read-out: EC50 JC virus (MAD-4).
Data set [10] relates to BK virus (Gardner). Description: Antiviral qPCR assay, BK virus. In kind it is cell-based. As to conditions: CC50/EC50.
Data set [11] concerns vaccinia (Copenhagen). Description: microbe, parasite or virus in culture. In kind it is cell-based.
Data set [12] has as its system human adenovirus type 6 (AdV 6), strain tonsil 99 (HAdV-C6). The experiment in a line: Hamster model of AdV. In kind it is in vivo, immunosuppressed male Syrian hamsters. The settings on record: IP, 37 mg/kg induction then 20 mg/kg three times weekly. The method, boiled down:
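Male Syrian hamsters were immunosuppressed with IP cyclophosphamide (140 mg/kg induction, then 100 mg/kg). They received IV 3 × 10^10 pfu/kg AdV 6. There were 7 groups (n = 15), including uninfected vehicle and drug-only (1 mg/kg PO QD) controls. Test compound was given at 0.1, 0.3 or 1 mg/kg, and CDV IP (37, then 20 mg/kg thrice weekly) from day −1. Animals were weighed and observed daily. Liver TCID50 (HEK-293) was taken day 5, with serum transaminases. Survival was compared by log-rank and weight by mixed-effect analysis.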

Data set [13] deals with HCMV. The settings on record: read-out: EC50 against CMV; cited from earlier work.
The test system of data set [14] is HSV-1. As to conditions: read-out: EC50 against HSV-1; published data ref 42; cited from earlier work.
In data set [15] the test system is HSV-2. As to conditions: read-out: EC50 against HSV-2; published data ref 42; cited from earlier work.
Data set [16] deals with VZV. As to conditions: read-out: EC50 against VZV; published data ref 42; cited from earlier work.
Data set [17] can be described thus: Metabolic stability in rat hepatocytes. In kind it is in vitro ADME. A digest of the protocol: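 In hepatocyte stability, compound at 1 μM was incubated in duplicate with 0.5 × 10^6 cells/mL at 37 °C. Samples were taken over 2 h and quenched and precipitated with ice-cold methanol (1:1). The soluble fraction was analysed by LC–MS/MS.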
Data set [18] relates to HSV1 (E-377). The experiment in a line: microbe, parasite or virus in culture. In kind it is cell-based, herpesvirus 1 (HSV-1).
The subject of data set [19] is HSV2 (G). Description: microbe, parasite or virus in culture. In kind it is cell-based, herpesvirus 2 (HSV-2).
Data set [20] deals with VZV (Ellen). Description: microbe, parasite or virus in culture. In kind it is cell-based, varicella-zoster virus.
The nature of data set [21]: PK in mice after a single intravenous dose. In kind it is in vivo. The settings on record: mouse, plasma, 1 mg/kg.
Data set [22] can be described thus: Oral pharmacokinetics and biodistribution in mice. In kind it is in vivo, male CFW mice.
For data set [23] the following is noted: cited from earlier work.
Setting [24] is: equimolar oral doses, BCV vs NPP-669.

Turning to `Nc1nc(O)c2ncn(COC(CO)CO)c2n1` [ganciclovir], the “SI HCMV (AD169)” value in data set [1] is given as greater than 92. In addition, the “SI MCMV (Smith)” value in data set [2] is recorded as greater than 19.
Take `Nc1ccn(C[C@@H](CO)OCP(=O)(O)O)c(=O)n1` [CDV, cidofovir]: the “intracellular levels of CDV or CDV-PP” value in data set [3] (below the detection limit) is listed as no more than 10 ng/mL. Also, the “SI ADV5 (Adenoid 75)” value in data set [4] is greater than 23. In data set [5], the “SI HCMV (GDG^RK17)” value is greater than 1034. In addition, the “SI EBV (Akata)” value in [6] is on record as greater than 10. The EC50 (usually the concentration that produces a half-maximal response) in data set [6] was 10100 ± 3440 nM; in [7], 7090 ± 3590 nM; in data set [8] it was 1500 ± 700 nM; in data set [9], 18400 ± 16000 nM; in data set [11] (Orthopoxvirus vaccinia, HFF, read-out: EC50 vaccinia (Copenhagen)), 14600 nM; in [13], roughly 1000 nM. For the same compound, the 50% effective concentration (EC50) in data set [14] is 3000 to 5000 nM; in data set [15] it was 5000 to 6000 nM; in data set [16] it was 500 nM. For the same compound, in data set [7], the “SI HHV-6B (Z29)” value was determined as 10. For the same compound, in data set [8], the “SI HHV-8 (BCBL-1)” value is given as greater than 67. Moreover, the “SI JC virus (MAD-4)” value in [9] is reported as greater than 8. In data set [10], the “SI BK virus (Gardner)” value is listed as greater than 26. The “SI vaccinia (Copenhagen)” value in data set [11] is greater than 10. Further, the “toxicity of the dose needed for antiviral efficacy” value in data set [12] was “low-grade toxicity; also recorded: toxic dose”.
In the case of `CCCCCCCCCCCCCCCCOCCCOP(=O)(O)CO[C@H](CO)Cn1ccc(N)nc1=O` [BCV, brincidofovir], in [17], the half-life (commonly the time in which the quantity being followed falls by half) at 1 μM came to 2.37 h and the hepatocyte CLint (usually a measure of how fast metabolising enzymes remove a compound, apart from limits set by blood flow) at 1 μM is 9.73 µL/min/1e6 cells. In addition, the intracellular pro-drug level result in data set [3] is “highest levels of intracellular pro-drug”. Moreover, the “SI ADV5 (Adenoid 75)” value in [4] turned out to be 46. Besides, the “SI HSV1 (E-377)” value in data set [18] (CC50/EC50) is recorded as greater than 33. Besides, the EC50 in data set [18] (Human alphaherpesvirus 1, HFF, read-out: EC50 HSV1 (E-377)) amounted to 30 ± 20 nM. Further, the “SI HSV2 (G)” value in data set [19] (CC50/EC50) was greater than 50. Besides, in data set [19] (Human alphaherpesvirus 2, HFF, read-out: EC50 HSV2 (G)), the concentration for a half-maximal effect (EC50) was determined as 20 ± 10 nM. For the same compound, the “SI VZV (Ellen)” value in data set [20] (CC50/EC50) came out at 114. In data set [20] (Human alphaherpesvirus 3, HFF, read-out: EC50 VZV (Ellen)), the concentration for a half-maximal effect (EC50) is 5 ± 5 nM. Also, in data set [1], the “SI HCMV (AD169)” value is recorded as 540. The “SI MCMV (Smith)” value in data set [2] was greater than 244. For the same compound, in data set [6], the “SI EBV (Akata)” value is greater than 11 and the concentration for a half-maximal effect (EC50) came to 90 ± 90 nM. In addition, in data set [7], the “SI HHV-6B (Z29)” value was determined as 16 and the concentration for a half-maximal effect (EC50) amounted to 30 ± 20 nM. For the same compound, in [8], the “SI HHV-8 (BCBL-1)” value is 690 and the EC50 came out at 1 nM. Further, in data set [9], the “SI JC virus (MAD-4)” value is on record as greater than 3 and the EC50 worked out at 350 ± 260 nM. Moreover, the “SI BK virus (Gardner)” value in data set [10] worked out at 180. In [21], the AUC (in general, the area under the concentration-time curve, a measure of exposure) amounted to 171 ng·h/mL; the highest level (Cmax) was 491 ng/mL; the Vd (commonly the apparent volume that relates the amount in the body to the concentration in plasma or blood) came to 3.7 L/kg; the clearance – broadly, a measure of how efficiently the substance is removed, as volume per time – worked out at 122 mL/min/kg. In [21], the half-life was 0.4 h. For the same compound, in data set [22] (setting [24]), the “prodrug exposure in liver tissue” value is reported as “significantly higher levels than NPP-669” and the “prodrug levels in intestinal tissue” value is listed as “retained at substantially higher levels than NPP-669 in the intestinal tissue”. For the same compound, in data set [22] (single oral dose, NPP-669 30 mg/kg, BCV equimolar (26 mg/kg)), the “plasma levels over 24 h” value was > 0.003 μM and > 2 ng/mL. Moreover, the GI toxicity entry in [23] (daily doses at 10 mg/kg ref 36) is “GI toxicity was noted”. Also, the no observed adverse effect level (NOAEL) (as a rule, the highest tested level that showed no adverse finding) in data set [23] (twice weekly, in rats over 13 weeks ref 36) is reported as 15 mg/kg.
